CCR6 antagonist: blocks CCL20-driven beta-arrestin recruitment at human CCR6. 340,000 compounds, 0.49% hits. AID 493098. inhibition, % at 20 µM. CHO-K1 CCR6 PathHunter beta-arrestin, luminescence, CCL20-stimulated;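 active = compounds whose inhibition of the agonist-driven luminescence signal at 20 µM reaches about 50%, limit read from the data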;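 note: cells stimulated with CCL20 at 14 nM final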
CXCR6 inh: CXCR6 (human) receptor inhibition. inhibition, % at 20 µM. 360,000 compounds, 0.36% hits. O00574. CHO-K1 PathHunter CXCR6 beta-arrestin, luminescence. AID 602244; in the data active = inhibition above about 34%, passing the limit was not always enough;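 note: antagonist mode with CXCL16 agonist at 10 nM final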
APJ ag: APJ receptor agonism; P35414; AID 2520; 330,000 compounds, 0.11% hits; activation, % at 20 µM; CHO-K1 APJ PathHunter beta-arrestin, luminescence; 0% DMSO wells, 100% apelin;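 active = activation more than six SD over the plate average, tested at 20 µM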
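assay system = CHO-K1 APJ beta-arrestin complementation cell line | input = cell density 1000 per well | dosing = compound 20 µM once, DMSO 1% | timing = compound 90 min 25 °C, reagent 1 h | measured by = luminescence from split beta-galactosidase complementation, Galacton Star/Emerald II substrate | read-out basis = APJ agonist activity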
EBI2 block: antagonists of human EBI2 receptor; inhibition, % at 5 µM; EBI2 beta-arrestin recruitment, luminescence, 7a,25-OHC stimulated; P32249; 360,000 compounds, 0.81% hits; in the data active = inhibition above about 38%;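 note: enzyme fragment complementation signal reports receptor beta-arrestin coupling in cells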
Target sequence (P32249 whole entry, looked up, the tested form may be a part): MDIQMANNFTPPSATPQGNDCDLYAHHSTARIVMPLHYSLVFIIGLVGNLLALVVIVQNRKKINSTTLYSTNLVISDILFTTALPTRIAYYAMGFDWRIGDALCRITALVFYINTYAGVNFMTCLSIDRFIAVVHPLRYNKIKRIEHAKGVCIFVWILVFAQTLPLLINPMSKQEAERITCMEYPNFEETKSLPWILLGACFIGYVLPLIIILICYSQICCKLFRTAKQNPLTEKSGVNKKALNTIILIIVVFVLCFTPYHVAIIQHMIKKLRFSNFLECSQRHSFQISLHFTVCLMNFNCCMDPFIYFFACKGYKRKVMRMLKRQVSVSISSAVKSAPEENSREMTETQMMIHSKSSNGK
APJ antagonist: APJ receptor antagonism. 330,000 compounds, 0.32% hits. P35414. CHO-K1 APJ beta-arrestin complementation, luminescence. AID 2521. inhibition, % at 20 µM;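 active = inhibition above about 40% at 20 µM, limit read from the data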;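 note: cells challenged with 10 nM apelin-13 agonist together with compound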
EBI2 conf: EBI2 (human) antagonism, single concentration confirmation; 2,400 compounds, 29% hits; inhibition, % at 5 µM; shares compounds with EBI2 block; AID 651997; EBI2 beta-arrestin luminescence, 7a,25-OHC antagonism;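 active = inhibition of at least 50%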
EBI2 ag: activates EBI2, counter-screen for EBI2 antagonists. activation, % at 5 µM. 2,400 tested, under 10 active. EBI2-expressing cells, agonist mode, luminescence, 60 min; 0% vehicle, 100% 7α,25-dihydroxycholesterol control. AID 652000. shares compounds with EBI2 block;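 active = activation of at least 50%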
bGal cs: counter-screen for EBI2 antagonists: E. coli beta-galactosidase inhibition | shares compounds with EBI2 block | purified beta-galactosidase, luminescent Galacton Star, 15 min | inhibition, % at 5 µM | 2,400 compounds, 1% hits | AID 652176;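 active = replicate-average signal at least 3 plate SD below neutral wells, shown as high inhibition, flagging enzyme-inhibiting false positives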;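 note: higher means stronger loss of beta-gal luminescence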
Hits are given with their value; n = inactive; x = not tested or not shown. A selection: hits, their analogues and other compounds. The true share with any hit is near 1.5%.

SMILES	CCR6 antagonist	CXCR6 inh	APJ ag	EBI2 block	APJ antagonist	EBI2 conf	EBI2 ag	bGal cs
Cc1ccc(NCCNc2ccc(C)cc2)cc1	n	n	n	47	n	58	n	n
COc1ccc(C(c2nnnn2-c2ccc(OC)cc2)N2CCN(C/C=C/c3ccccc3)CC2)cc1 (configuration not stated)	x	n	x	63	x	n	n	n
CCOC(=O)N1CCN(C(=O)/C=C/c2ccc3c(c2)OCO3)CC1	n	n	n	59.3	n	61.3	n	n
O=c1[nH]c(CN2CCN(S(=O)(=O)c3ccc4ccccc4c3)CC2)nc2ccccc12	n	n	n	53.0	n	n	n	n
Cc1ccc(OCCNC(=O)c2cc(C(=O)NCCOc3ccc(C)cc3)cc([N+](=O)[O-])c2)cc1	n	n	n	47	n	n	n	n
COc1cccc(C(C[N+](=O)[O-])c2c(C)[nH]n(-c3ccccc3)c2=O)c1 (configuration not stated)	n	n	n	n	n	x	x	x
COc1ccc(C(=O)C2CCN(C(=O)c3ccc(OC)cc3)CC2)cc1	n	n	n	58.1	n	n	n	n
CC(C)C[C@@H](CN1CCC[C@H]1CN1C(=O)C(=O)NC[C@@H]1Cc1ccccc1)N1C[C@H](Cc2ccc(O)cc2)N(CC2CCCCCC2)C(=O)C1=O	x	n	x	n	x	x	x	x
O=[N+]([O-])c1ccc2c(c1Nc1ccccc1Cl)=NC1(CCCCC1)N=2	n	n	n	63	n	n	n	n
CC1(Cc2ccccc2OC(F)(F)F)C(=O)Nc2c(Cl)ccc(Cl)c21 (configuration not stated)	x	n	x	n	x	x	x	x
Cc1cc(Cl)ccc1OCCCC(=O)N1CCN(S(=O)(=O)c2ccccc2)CC1	n	n	n	63	n	n	n	n
O=C1c2cccnc2-c2ncccc21	n	n	n	n	n	x	x	x
O=C(COc1ccc(Cl)cc1)N1CCN(S(=O)(=O)c2cc(F)ccc2F)CC1	x	n	x	87	x	68	n	n
O=C(/C=C/c1ccc(F)cc1)c1ccc(N2CCOCC2)cc1	n	n	n	66	n	51	n	n
COc1ccc(OC)c(C(=O)c2ccc(C(=O)Nc3ccc4ccccc4c3)cc2)c1	n	n	n	88	n	55	n	n
CCn1c(=O)c2ccccc2n(Cc2cccc(C)c2)c1=O	n	n	n	n	n	x	x	x
CC(NC(=O)/C=C/c1ccccc1)c1ccccc1 (configuration not stated)	n	n	n	n	n	x	x	x
CCCCn1nnnc1C(c1ccc(OC)cc1)N1CCN(C/C=C/c2ccccc2)CC1 (configuration not stated)	x	n	x	58	x	n	n	n
O=C(CSc1ccccc1Cl)N1CCC(c2nc3ccccc3s2)CC1	n	n	n	n	n	x	x	x
CC(C)C[C@H]1CNC(=S)N1C[C@H]1CCCN1C[C@H](CC(C)C)N1C[C@H](Cc2ccc(O)cc2)N(CC2CCCCCC2)C1=S	x	n	x	60	x	n	n	n
CCCS(=O)(=O)NC(=O)C1(C)CCCN(C(=O)c2cc(F)cc(F)c2)C1 (configuration not stated)	x	n	x	n	x	x	x	x
CC(=O)n1cc([C@H]2C=C(C(=O)N3CCN(Cc4ccc5c(c4)OCO5)CC3)O[C@@H](OCc3ccc(CO)cc3)C2)c2ccccc21	n	n	n	n	n	x	x	x
Cn1c(Cc2ccccc2)nc(=O)c2ccccc21	x	n	x	n	x	x	x	x
COc1cc(F)ccc1-c1csc(C(C)(NC(C)=O)c2ccccc2)n1 (configuration not stated)	x	n	x	n	x	x	x	x
Cc1ccc(CCNc2ccc3ccccc3c2)cn1	n	n	n	n	n	x	x	x
SMILES	CCR6 antagonist	CXCR6 inh	APJ ag	EBI2 block	APJ antagonist	EBI2 conf	EBI2 ag	bGal cs
CCOC(=O)C1(C)CCCN(C(=O)c2cc(C)oc2C)C1 (configuration not stated)	x	n	x	n	x	x	x	x
N#CC1(C(N)=O)OC12CCS(=O)(=O)c1ccccc12 (configuration not stated)	n	n	x	n	x	x	x	x
COc1ccc(C(=O)N2CCC(C(=O)c3ccc(F)cc3)CC2)cc1	n	n	n	58.7	n	n	n	n
Cc1cccc(N2C(=O)/C(=C\c3ccc(OC(F)F)cc3)c3ccccc3C2=O)c1	n	n	n	61	n	n	n	n
COc1cccc(NC(=O)C2(C)CCCN(C(C)C)C2)c1 (configuration not stated)	x	n	x	n	x	x	x	x
Cc1c(C(=O)Oc2cccc3ccccc23)cnn1-c1ccccc1	n	n	n	31	n	n	n	n
COc1ccc(-c2cn3nc(SCC(=O)NCC4CCCO4)ccc3n2)cc1 (configuration not stated)	n	n	n	66.7	n	n	n	n
CN1CCC(N2CCN(C3CN(Cc4ccc(F)cc4)S(=O)(=O)C3)CC2)CC1 (configuration not stated)	x	n	x	n	x	x	x	x
O=C(NCc1ccc(Cl)c(Cl)c1)c1cc(C2CCCCN2C(=O)c2ccccc2)on1 (configuration not stated)	x	n	x	n	x	x	x	x
Cc1ccc(/C=N/NC(=O)CNC(=O)c2ccc(S(=O)(=O)N(C)C)cc2)cc1	n	n	n	45	n	n	n	n
Cc1ccc(OCC(=O)N2CCN(c3nnc(-c4ccc(C)cc4)c4ccccc34)CC2)cc1	n	n	n	87	n	84	n	n
O=C(/C=C/c1ccco1)N1CCN(S(=O)(=O)/C=C/c2ccccc2)CC1	n	n	n	79	n	n	n	n
COc1ccc(CCC(=O)N2CCN(S(=O)(=O)c3ccc(OC(F)(F)F)cc3)CC2)cc1	n	n	n	54	n	n	n	n
Cc1ccc(C(=O)N2CCN(S(=O)(=O)N3CCCCCC3)CC2)cc1	n	n	n	n	n	x	x	x
COc1ccc(S(=O)(=O)N2CCN(C(=O)c3cc(-c4ccccc4OC)n[nH]3)CC2)cc1	n	n	n	63	n	n	n	n
N#C/C(=N/Nc1ccc([N+](=O)[O-])cc1)C(=N)N1CCCCC1	n	n	x	n	x	x	x	x
Cc1ccc(NCCc2ccc(C)nc2)cc1	n	n	n	47	n	n	n	n
O=C(NCCO)c1ccc(-c2ccc3nncn3c2)cc1	x	n	x	n	x	x	x	x

Bioassay records (PubChem)
